# Bioassay records as filed in PubChem BioAssay.
# In the library only some 2% were active in any assay of this set; here they are far more common.
# eIF4H FP inh = inhibitors of RNA binding by human eIF4H; eIF4H fluorescence polarization binding assay; Q15056; actives 0.94% (n = 290,000); inhibition, % at 35 µM;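 further: calls also rest on retests at 20 µM and on dose response follow-up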
# core dimer inh = blocks dimerization of HCV core protein | TR-FRET GST/Flag-core106 dimerization, 1536-well | inhibition, % at 5 µM | actives 0.33% (n = 300,000) | AID 1899;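 active means inhibition above the mean of all tested compounds plus 3 SD, set per screening campaign, cut at about 45% in these data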
#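 assay system = GST-tagged and Flag-tagged HCV core protein residues 1-106 | controls = unlabelled core106 and no-GST-core106 wells | incubation = compound-protein-antibody incubation 4 h at 22.5 °C | probe or stimulus = Eu donor and XL665 acceptor anti-tag antibodies | read-out = % inhibition based on acceptor/donor emission ratio | signal = TR-FRET 671 and 617 nm emission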
# DNA FID counter = counter-screen for HCV NS3 helicase inhibitors: DNA intercalator displacement; inhibition, % at 7.9 µM; actives 0.17% (n = 290,000); DNA fluorescent intercalator displacement, fluorescence; AID 1845; in the data active means inhibition above about 37%;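 further: higher means more ethidium bromide displaced from hairpin DNA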
# PABP FP inh = PABP-poly(A) binding inhibition. actives 1% (n = 290,000). PABP-poly(A) RNA binding, fluorescence polarization. inhibition, % at 35 µM;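 further: calls also rest on retests at 20 µM and on dose response follow-up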
# NS3 helicase inh = blocks Hepatitis C virus NS3 helicase unwinding | NS3 helicase DNA unwinding, Cy5 molecular beacon fluorescence | inhibition, % at 10.9 µM | actives 0.56% (n = 290,000) | AID 1800;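 active means inhibition above the mean of all tested compounds plus 3 SD, set per campaign, cut at about 35% in these data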
#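 Assay system – hepatitis C virus NS3 helicase domain fragment enzyme · Buffer or medium – MOPS pH 6.5, MgCl2, DTT, Tween20, BSA · Reagent – Cy5/quencher beacon DNA duplex and ATP to start · Compound – single 10.9 µM dose · Timing – 1 h at 25 °C · Technique – Cy5 beacon fluorescence read at start and 1 h · Measure – % inhibition of unwinding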
# PABP1 MLLE inh = blocks PAM2 peptide binding to the PABP1 MLLE domain; P11940; GST-MLLE / FITC-PAM2 fluorescence polarization; actives 0.36% (n = 360,000); inhibition, % at 20 µM; in the data active means inhibition above about 35%, passing the limit was not always enough
# Numbers stand for hits; – = inactive; ? = inconclusive; · = no result given; + = active, no number. Unless noted, how the calls were made is not given here.
SMILES,eIF4H FP inh,core dimer inh,DNA FID counter,PABP FP inh,NS3 helicase inh,PABP1 MLLE inh
CC(=O)N1CCN(C(=O)c2cc(S(=O)(=O)N(C)Cc3ccccc3)ccc2Cl)CC1,·,·,·,·,·,–
COc1cccc(C=NN(C)c2c([N+](=O)[O-])cc(C(F)(F)F)cc2[N+](=O)[O-])c1O,·,·,·,·,·,–
COc1ccc(N2C(=O)[C@@H]3[C@H](C2=O)[C@H](C(=O)c2ccc(OC(C)=O)cc2)N2N=CC=C[C@@H]32)cc1,–,46,–,–,–,·
COc1cccc(NC(=O)CN(C)C(=O)c2cc3c(s2)CCC3)c1,·,59.1,·,·,·,·
CCN(C(=O)CN1C(=O)S/C(=C\c2cccc(Cl)c2)C1=O)C1CCS(=O)(=O)C1 (centres undefined),–,–,–,–,–,–
CCCCC(O)(CCCC)C(=O)N/N=C(\C)c1ccc(Cl)cc1,84,–,–,52,–,–
CN(C)CCCNc1c2c(nc3ccccc13)CCC2,–,–,53,60,–,–
COc1ccccc1NC(=O)c1ccccc1SCC(=O)N1CCCC1,·,·,·,·,·,–
c1ccc(-c2nc(NCCCN3CCOCC3)c3ccccc3n2)cc1,–,–,55,–,–,–
COc1cccc(C(=O)Nc2cccc(-c3ccc(N4CCOCC4)nn3)c2)c1OC,·,–,·,·,·,–
O=c1c2ccccc2c(C=Nc2ccccc2O)c(O)n1-c1nccs1,–,–,–,88,–,–
CCCNC(=O)C1(C)CCCN(Cc2ccc(C)cc2)C1 (centres undefined),·,·,·,·,·,–
CCCCNC(=O)c1sc(=S)n(-c2ccccc2OC)c1N,–,–,–,–,–,45
Cc1ccc(S(=O)(=O)Cc2ccc(C(=O)O)o2)cc1,85.6,–,–,58.4,–,–
Cc1ccc(-n2c(SCC(=O)N/N=C/c3c(C)nn(-c4ccccc4)c3C)nc3ccccc3c2=O)cc1,–,–,–,–,–,38
CCCCC(=O)N(C)c1c(C)nc2ccc(C(=O)N(CC)CCN(C)C)cn12,·,·,·,·,·,–
COc1ccc(CC(=O)Nc2ccc(S(=O)(=O)N3CCN(C)CC3)cc2)cc1,·,·,·,·,·,–
O=C(N/C(=C\c1ccco1)C(=O)N1CCCC1CO)c1ccccc1 (centres undefined),–,–,–,–,–,34
COCCn1c(C)cc(C(=O)COc2ccc(C)nc2[N+](=O)[O-])c1C,115.4,–,–,–,–,–
CCc1nc2ccc(C(=O)NCc3ccc(OC)cc3)cn2c1N(C)CCC(C)C,·,·,·,·,·,–
CCN(CC)C(=O)C1=C(C)N(Cc2ccccc2)C(=O)C(CC(=O)NCCc2ccccn2)C1 (centres undefined),·,·,·,·,·,–
CCOc1ccc(C2C(C#N)=C(N)SC(N)=C2C#N)cc1OCC,122,58,·,–,·,–
O=C1C([N+](=O)[O-])=C(O)c2cccc3cccc1c23,85,·,–,57,–,·
COc1ccc(OC)c(NC(=O)CSC2=NCCS2)c1,–,–,–,–,–,40
COc1ccc(Nc2cc(C(=O)NCCCOC(C)C)c3ccccc3n2)c(OC)c1,–,–,–,–,–,–
SMILES,eIF4H FP inh,core dimer inh,DNA FID counter,PABP FP inh,NS3 helicase inh,PABP1 MLLE inh
COc1ccc(C#Cc2ccc3c(c2)O[C@@H](CN(C)C(=O)Nc2cccc(OC)c2)[C@H](C)CN([C@@H](C)CO)S3(=O)=O)cc1,·,·,·,·,·,–
Cc1ccccc1/C=C\c1nc2ccccc2c(=O)n1Cc1ccccc1,–,–,–,–,–,–
Cc1ccc(/C=C2/SC(=S)N(CC(=O)Nc3ncc(Cc4ccc(C)cc4)s3)C2=O)cc1,–,70,–,–,–,–
Cc1ccc(S(=O)(=O)/N=C2\C=C(NS(=O)(=O)c3ccccc3)C(=O)c3ccccc32)c(C)c1,·,·,·,·,·,–
O=C(N=Nc1c(O)[nH]c2ccc([N+](=O)[O-])cc12)c1ccccc1Cl,–,–,–,6.1,–,–
Cc1ccc(CNC(=O)C2CCC(CNS(=O)(=O)c3cccs3)CC2)cc1 (centres undefined),–,–,–,–,–,–
CCC(=O)N1CCC1(C)C(=O)Nc1ncc(C)s1 (centres undefined),·,·,·,·,·,–
O=C(CCSc1ccccn1)c1ccccc1,–,–,–,–,–,–
COc1cc(CCCN2CCNC[C@H]2Cc2cccc3ccccc23)cc(OC)c1OC,·,·,·,·,·,–
Cc1c(NC(=O)Nc2cccc(Cl)c2)c(=O)n(-c2ccccc2)n1C,–,–,–,–,–,–
Cc1cc(C)c2nc(-c3ccccn3)cc(C(=O)NCc3cc(C)n(C)n3)c2c1,–,–,–,–,–,–
O=C(NCCCNC(=O)c1cnccn1)c1cccc(F)c1,–,–,–,–,–,–
COc1ccc(CCNC(=S)Nc2ccc(OC)cc2)cc1,–,–,–,–,–,–
CC(=O)N1CCc2cc(N=NC3=C(O)CCCC3=O)ccc21,54,–,–,1.4,–,–
COc1ccc(-c2nnc3ccc(SCC(=O)N4CCCC4)nn23)cc1,–,–,–,–,–,–
O=C(c1ccc(C#CC2(O)CCCCC2)cc1)N1CCN(C(c2ccccc2)c2ccccc2)CC1,–,53,–,–,–,–
Cc1ccc(Cl)cc1N1CCN(C(=O)CSc2ccsc2[N+](=O)[O-])CC1,–,57.4,–,–,–,–
NC(=O)N(CCC(=O)O)c1ccccc1,63,–,–,+,–,–
CN(Cc1ccccc1)C(=O)c1ccc(NC(=O)Cc2ccc(NC(=O)C3CCN(S(=O)(=O)c4cccc([N+](=O)[O-])c4)CC3)cc2)cc1,·,·,·,·,·,–
Cc1cccn2c(=O)c3cc(C(=O)NC4CCCC4)c(=N)n(CCCN4CCOCC4)c3nc12,–,–,41,–,–,–
CC1CCCCN1CC(=O)Nc1sc2c(c1C#N)CCC2 (centres undefined),69,–,–,54,–,–
O=C(CCc1n[nH]c(=O)[nH]c1=O)N/N=C/c1ccco1,77.4,–,–,+,–,–
Cn1c(N)c(C(=O)NCc2ccccc2)sc1=S,?,–,–,?,–,–
COc1ccccc1OCC(=O)Sc1ccc(C)cc1,–,–,–,–,–,36
CCN(CC)C(=O)C1=C(C)N(CCCOC)C(=O)C(CC(=O)NCc2ccco2)C1 (centres undefined),·,·,·,·,·,–
Cc1oc2c(c1C(=O)c1ccc(Cl)cc1)C(=O)C(=O)c1ccccc1-2,–,·,–,–,–,–
CC[C@@H](C)[C@H](NC(=O)Cc1c(C)c2cc3c(C)coc3c(C)c2oc1=O)C(=O)O,–,–,–,–,–,–
CC1(C(=O)NS(=O)(=O)c2cccc(F)c2)CCN1C(=O)Cc1cccc2ccccc12 (centres undefined),·,·,·,·,·,–
Cc1ccc(S(=O)(=O)Nc2ccc3cn[nH]c3c2)cc1,·,·,·,·,·,–
